For 9 compounds, MIC and inhibition results are on record in ChEMBL document CHEMBL3576792, “Enhancement of antibiotic activity against multidrug-resistant bacteria by the efflux pump inhibitor 3,4-dibromopyrrole-2,5-dione isolated from a Pseudoalteromonas sp” (J Nat Prod, 2015).

In brackets after ≈: the same amount, converted by molar mass. Activity calls are given as the source filed them. Residues, ends and D or L forms follow the SMILES beside them. *: point of attachment. βNA = c1ccc2cc(N*)ccc2c1 Where only a bound is given, the exact number is not on record here.

The test system of test [1] is Escherichia coli. In words: Antibacterial activity against Escherichia coli transformed with plasmid carrying MG1655 deltaBC/pXYM by p-iodonitrotetrazolium chloride colorimetric assay. The test is classed as functional. The method in brief: (§1)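 Two-fold broth microdilution in Mueller-Hinton broth, read by p-iodonitrotetrazolium chloride colorimetric assay. MIC is the lowest concentration giving no visible growth. MG1655 ΔacrB ΔtolC strains carrying pABM or pXYM were always cultured with 100 μg/mL ampicillin and 1 mM IPTG. Medium, inoculum and 1% DMSO (final) served as negative control.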

The subject of test [2] is Escherichia coli. In words: Antibacterial activity against Escherichia coli transformed with plasmid carrying MG1655 deltaBC/pABM by p-iodonitrotetrazolium chloride colorimetric assay. The test is classed as functional. The method in brief: as §1
The test system of test [3] is Escherichia coli. Put plainly: Antibacterial activity against Escherichia coli AG102 overexpressing AcrAB-TolC by p-iodonitrotetrazolium chloride colorimetric assay. The test is classed as functional. In short, it runs like this:
as §1

Test [4] relates to Escherichia coli. Put plainly: Inhibition of AcrAB-TolC pump in Escherichia coli AG100 assessed as increase in intracellular H33342 fluorescence at 15.6 ug/ml after 60 mins by efflux inhibition assay. The test is classed as cell-based. The method in brief: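 AG100 (wild-type K-12) or AG100A (ΔacrAB) cells were grown in Luria broth at 37 °C and 200 rpm to OD600 1.0, PBS-washed and diluted to OD600 0.3. Cells took up 2.5 μM Hoechst 33342 with 22 mM glucose at 37 °C for about 30 min, then compound (0.06–64 μg/mL) or PAβN (15.6 μg/mL) was added. Fluorescence (Ex 350/Em 460 nm) was followed for 60 min and corrected for background. The last four time points were compared to dye-only control by ANOVA with Dunnett's test, run in duplicate.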

Broadly, the MIC is the smallest concentration in the dilution series that meets the test's criterion for growth inhibition. A high value points to a less susceptible organism. Consider `CN(C)[C@@H]1C(O)=C(C(N)=O)C(=O)[C@@]2(O)C(O)=C3C(=O)c4c(O)cccc4[C@@](C)(O)[C@H]3C[C@@H]12` [TETRACYCLINE], for which the figures for the MIC with Escherichia coli [1], in the test with Escherichia coli [2] and against Escherichia coli [3] were 0.25 µg/mL (≈ 0.563 µM), 2 µg/mL (≈ 4.5 µM) and 8 µg/mL (≈ 18 µM), respectively.
The corresponding values for `CCN1CCN(C(=O)N[C@@H](C(=O)N[C@@H]2C(=O)N3[C@@H]2SC(C)(C)[C@@H]3C(=O)O)c2ccccc2)C(=O)C1=O` [PIPERACILLIN] are 512 µg/mL (≈ 989 µM), > 512 µg/mL and 4 µg/mL (≈ 7.73 µM).
For the compound `O=C(N[C@H](CO)[C@H](O)c1ccc([N+](=O)[O-])cc1)C(Cl)Cl` [CHLORAMPHENICOL], the results for the MIC against Escherichia coli [1], in the test with Escherichia coli [2] and in the test with Escherichia coli [3] were 0.75 µg/mL (≈ 2.32 µM), 24 µg/mL (≈ 74.3 µM) and 24 µg/mL (≈ 74.3 µM), respectively.
For the compound `Cc1onc(-c2ccccc2)c1C(=O)N[C@@H]1C(=O)N2[C@@H]1SC(C)(C)[C@@H]2C(=O)O` [OXACILLIN], the MIC was > 1300 µg/mL against Escherichia coli [1], > 1300 µg/mL in the test with Escherichia coli [2] and > 650 µg/mL against Escherichia coli [3].
With `CC[C@H]1OC(=O)[C@H](C)[C@@H](O[C@H]2C[C@@](C)(OC)[C@@H](O)[C@H](C)O2)[C@H](C)[C@@H](O[C@@H]2O[C@H](C)C[C@H](N(C)C)[C@H]2O)[C@](C)(O)C[C@@H](C)C(=O)[C@H](C)[C@@H](O)[C@]1(C)O` [ERYTHROMYCIN], the MIC came to 32 µg/mL (≈ 43.6 µM) with Escherichia coli [1], 32 µg/mL (≈ 43.6 µM) with Escherichia coli [2] and 128 µg/mL (≈ 174 µM) in the test with Escherichia coli [3].
As for `NC[C@H]1O[C@H](O[C@H]2[C@H](O)[C@@H](O[C@H]3O[C@H](CO)[C@@H](O)[C@H](N)[C@H]3O)[C@H](N)C[C@@H]2N)[C@H](O)[C@@H](O)[C@@H]1O` [KANAMYCIN], the MIC in the test with Escherichia coli [1] worked out at 0.25 µg/mL (≈ 0.516 µM); against Escherichia coli [2] it was 2 µg/mL (≈ 4.13 µM); in the test on Escherichia coli [3] it was 16 µg/mL (≈ 33 µM).
In the case of `C[C@H]1COc2c(N3CCN(C)CC3)c(F)cc3c(=O)c(C(=O)O)cn1c23.C[C@H]1COc2c(N3CCN(C)CC3)c(F)cc3c(=O)c(C(=O)O)cn1c23.O` [LEVOFLOXACIN], the MIC against Escherichia coli [1], in the test with Escherichia coli [2] and in the test with Escherichia coli [3] was 0.13 µg/mL each time.
As to `N=C(N)NCCC[C@H](NC(=O)[C@@H](N)Cc1ccccc1)C(=O)Nc1ccc2ccccc2c1` (H-Phe-Arg-βNA), the inhibition entry with Escherichia coli [4] was “Active”.
With `O=C(O)c1cn(C2CC2)c2cc(N3CCNCC3)c(F)cc2c1=O` [CIPROFLOXACIN], 0.13 µg/mL (≈ 0.392 µM) was the least that counted as inhibitory in the test on Escherichia coli [3] (MIC).
